Measured values taken from ChEMBL document CHEMBL3352165 (Eur J Med Chem, 2014).
Calls of active or inactive are those of the source. The rule behind the calls is not given here.

Key:
MCF7 = assay: Cytotoxicity against human MCF7 cells assessed as inhibition of cell growth after 72 hrs by sulforhodamine B assay; type: functional, cell-based; conditions: MCF7, 72 h
Summary of the method: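 Cells grown in RPMI-1640 with 5% FBS and plated at 5.0×10^4/ml. Next day exposed to 0.5–5000 ng/ml for 3 days. Survival read by sulforhodamine B staining. IC50 taken from growth curves; mean of at least three determinations.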

[1] = target: T1, Epidermal growth factor receptor (Homo sapiens, UniProt P00533); assay: Inhibition of HER1 (unknown origin) assessed as reduction in autophosphorylation by ELISA method
T1 sequence (P00533 whole entry): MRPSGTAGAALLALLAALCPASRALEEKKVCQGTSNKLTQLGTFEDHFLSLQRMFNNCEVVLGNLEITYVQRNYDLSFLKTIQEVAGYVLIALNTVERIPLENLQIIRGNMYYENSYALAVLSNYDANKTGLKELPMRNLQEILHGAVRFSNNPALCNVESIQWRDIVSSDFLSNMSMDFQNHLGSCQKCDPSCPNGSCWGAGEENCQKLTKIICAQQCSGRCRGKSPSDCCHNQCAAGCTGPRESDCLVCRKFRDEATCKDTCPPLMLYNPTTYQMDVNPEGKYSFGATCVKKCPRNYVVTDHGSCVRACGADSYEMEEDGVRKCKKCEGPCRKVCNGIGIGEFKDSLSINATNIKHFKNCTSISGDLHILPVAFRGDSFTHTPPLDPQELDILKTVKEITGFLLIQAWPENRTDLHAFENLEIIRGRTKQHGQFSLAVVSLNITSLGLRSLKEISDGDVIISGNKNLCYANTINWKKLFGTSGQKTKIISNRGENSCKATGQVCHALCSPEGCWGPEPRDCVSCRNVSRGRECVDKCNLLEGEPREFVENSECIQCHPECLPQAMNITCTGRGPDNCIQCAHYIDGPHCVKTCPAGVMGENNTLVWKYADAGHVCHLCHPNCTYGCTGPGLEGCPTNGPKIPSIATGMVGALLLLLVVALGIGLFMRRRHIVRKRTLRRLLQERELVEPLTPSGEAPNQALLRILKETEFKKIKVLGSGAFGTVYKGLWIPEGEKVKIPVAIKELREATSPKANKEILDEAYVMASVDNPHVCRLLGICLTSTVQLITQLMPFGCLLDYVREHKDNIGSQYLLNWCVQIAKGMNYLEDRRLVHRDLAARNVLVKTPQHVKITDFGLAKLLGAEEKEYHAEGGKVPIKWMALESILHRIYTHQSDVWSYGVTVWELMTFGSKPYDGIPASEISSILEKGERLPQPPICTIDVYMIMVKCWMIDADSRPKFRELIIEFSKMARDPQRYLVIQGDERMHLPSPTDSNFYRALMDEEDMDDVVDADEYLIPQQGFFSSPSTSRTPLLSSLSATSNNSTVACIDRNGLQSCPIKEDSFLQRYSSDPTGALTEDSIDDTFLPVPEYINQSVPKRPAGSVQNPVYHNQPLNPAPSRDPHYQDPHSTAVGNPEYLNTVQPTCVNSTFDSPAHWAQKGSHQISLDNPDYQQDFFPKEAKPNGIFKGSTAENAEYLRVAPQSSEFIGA

[2] = target: T2, Receptor tyrosine-protein kinase erbB-2 (Homo sapiens, UniProt P04626); conditions: BT-474, 0.001 to 1 uM
T2 sequence (P04626 whole entry): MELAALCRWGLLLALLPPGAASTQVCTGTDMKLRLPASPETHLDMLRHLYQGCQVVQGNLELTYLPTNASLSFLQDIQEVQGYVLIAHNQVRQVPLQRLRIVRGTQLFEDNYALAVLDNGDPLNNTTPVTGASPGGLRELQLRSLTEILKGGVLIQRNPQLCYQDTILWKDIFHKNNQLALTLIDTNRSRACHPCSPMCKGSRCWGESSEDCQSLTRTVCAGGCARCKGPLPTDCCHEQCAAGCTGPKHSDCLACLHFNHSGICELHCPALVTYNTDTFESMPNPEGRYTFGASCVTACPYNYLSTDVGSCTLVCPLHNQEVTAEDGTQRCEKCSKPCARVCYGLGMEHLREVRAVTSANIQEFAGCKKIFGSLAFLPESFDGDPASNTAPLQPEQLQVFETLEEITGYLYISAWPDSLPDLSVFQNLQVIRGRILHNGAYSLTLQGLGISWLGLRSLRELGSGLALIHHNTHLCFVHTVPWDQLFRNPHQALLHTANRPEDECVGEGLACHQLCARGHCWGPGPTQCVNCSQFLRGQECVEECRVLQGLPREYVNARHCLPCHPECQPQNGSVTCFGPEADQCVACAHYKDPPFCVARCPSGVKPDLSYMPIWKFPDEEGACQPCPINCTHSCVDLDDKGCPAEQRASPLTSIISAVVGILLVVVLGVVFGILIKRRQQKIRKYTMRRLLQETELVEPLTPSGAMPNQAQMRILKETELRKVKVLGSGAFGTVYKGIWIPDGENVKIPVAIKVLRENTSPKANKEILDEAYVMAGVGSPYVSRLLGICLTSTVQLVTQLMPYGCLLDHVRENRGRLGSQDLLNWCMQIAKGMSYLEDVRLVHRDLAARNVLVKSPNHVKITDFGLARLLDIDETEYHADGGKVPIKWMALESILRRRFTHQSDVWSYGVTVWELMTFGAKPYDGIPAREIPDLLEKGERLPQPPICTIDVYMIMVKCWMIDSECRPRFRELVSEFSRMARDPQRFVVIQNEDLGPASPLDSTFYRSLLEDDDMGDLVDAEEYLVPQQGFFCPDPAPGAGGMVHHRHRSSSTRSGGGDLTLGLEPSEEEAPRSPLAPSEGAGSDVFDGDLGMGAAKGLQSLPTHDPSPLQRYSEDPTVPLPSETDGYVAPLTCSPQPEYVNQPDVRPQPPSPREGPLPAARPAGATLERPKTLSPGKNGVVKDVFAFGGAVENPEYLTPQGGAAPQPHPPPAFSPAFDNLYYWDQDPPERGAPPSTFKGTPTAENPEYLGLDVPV

[3] = Cmax in Beagle dog at 240 mg/kg, po dosed for 14 days by LC/MS/MS method; type: ADME, organism-based, Canis lupus familiaris; set-up: dose 240 mg/kg, route oral; conditions: in vivo
Summary of the method: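 Beagle dogs (n = 6) dosed by oral gavage at 240 mg/kg daily for 14 consecutive days. Blood taken predose and at 0.25–24 h on days 1 and 14, plasma stored at −20 °C, analysed by validated LC/MS/MS. Half-life and AUC by model-independent methods; Cmax and MRT read from concentration–time data.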

[4] = Antitumor activity against human Calu3 cells xenografted in BALB/cA mouse assessed as tumor growth inhibition at 200 mg/kg, po; type: functional; conditions: Calu-3, read-out: TGI
Summary of the method: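 Female BALB/cA nude mice, 6–7 weeks old, implanted s.c. on midright side with 2×10^6 Calu-3 cells in 0.2 ml PBS. Grouped at 60–150 mm³ tumour volume (6 per treated group, 12 vehicle). Oral dosing in 0.5% CMC with 0.1% Tween-80. Caliper volume = L×W²×0.5; inhibition = (1 − T/C)×100% on relative tumour volume; weight tracked for 21 d.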

[5] = target: Platelet-derived growth factor receptor beta (Homo sapiens, UniProt P09619); conditions: U-87MG ATCC, 0.001 to 1 uM
Platelet-derived growth factor receptor beta, sequence (P09619 whole entry): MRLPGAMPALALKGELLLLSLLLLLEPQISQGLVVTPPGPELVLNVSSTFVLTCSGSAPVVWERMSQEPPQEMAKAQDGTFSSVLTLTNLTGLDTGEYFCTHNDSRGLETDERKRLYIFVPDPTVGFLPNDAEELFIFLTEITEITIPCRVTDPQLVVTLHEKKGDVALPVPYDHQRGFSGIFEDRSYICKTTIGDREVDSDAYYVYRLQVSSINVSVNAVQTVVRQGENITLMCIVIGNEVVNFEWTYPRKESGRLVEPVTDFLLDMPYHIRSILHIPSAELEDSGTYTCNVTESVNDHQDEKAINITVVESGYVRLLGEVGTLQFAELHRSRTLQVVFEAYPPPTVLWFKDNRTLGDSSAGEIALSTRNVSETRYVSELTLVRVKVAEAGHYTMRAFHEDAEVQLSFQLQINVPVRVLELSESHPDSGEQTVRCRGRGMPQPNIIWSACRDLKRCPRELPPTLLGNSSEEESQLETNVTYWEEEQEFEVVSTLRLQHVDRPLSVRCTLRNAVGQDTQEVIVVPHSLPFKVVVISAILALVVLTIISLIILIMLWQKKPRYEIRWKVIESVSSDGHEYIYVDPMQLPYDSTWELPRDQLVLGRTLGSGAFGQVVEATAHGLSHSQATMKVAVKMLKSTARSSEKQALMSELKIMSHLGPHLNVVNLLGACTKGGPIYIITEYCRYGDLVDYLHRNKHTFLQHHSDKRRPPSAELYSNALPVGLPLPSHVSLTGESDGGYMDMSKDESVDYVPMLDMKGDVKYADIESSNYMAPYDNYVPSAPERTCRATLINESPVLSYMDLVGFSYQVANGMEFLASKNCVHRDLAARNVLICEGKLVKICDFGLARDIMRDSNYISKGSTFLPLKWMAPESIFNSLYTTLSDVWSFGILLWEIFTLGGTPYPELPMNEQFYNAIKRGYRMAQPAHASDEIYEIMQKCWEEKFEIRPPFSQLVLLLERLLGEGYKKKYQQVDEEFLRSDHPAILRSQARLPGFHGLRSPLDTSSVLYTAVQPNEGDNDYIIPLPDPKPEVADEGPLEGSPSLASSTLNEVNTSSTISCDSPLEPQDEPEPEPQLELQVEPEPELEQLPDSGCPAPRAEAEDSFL

BT-474 [6] = assay: Induction of cell cycle arrest in human BT474 cells assessed as accumulation at S phase at 1 uM incubated for 12 hrs by propidium iodide staining based flow cytometry (reference value: 19%); type: functional
MDA-MB-231 = assay: cells; conditions: Homo sapiens, MDA-MB-231, 72 h
Mus musculus = assay: Toxicity in human Calu3 cells xenografted BALB/cA mouse assessed as body weight loss at 200 mg/kg, po measured every other day for 21 days; type: organism-based, Calu-3; set-up: dose 200 mg/kg, route oral; conditions: in vivo, 504 h
Summary of the method: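 Female BALB/cA nude mice, 6–7 weeks old, implanted s.c. on the mid-right flank with 2×10^6 Calu-3 cells in 0.2 ml PBS. At 60–150 mm³ tumour volume, mice randomised into six per treatment group (twelve vehicle controls). Oral dosing in 0.5% CMC aqueous solution with 0.1% Tween-80. Body weight recorded every other day for 21 d.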

NCI-H460 = assay: cells; conditions: Homo sapiens, NCI-H460, 72 h
BT-474 [7] = assay: Induction of cell cycle arrest in human BT474 cells assessed as accumulation at S phase at 0.01 uM incubated for 12 hrs by propidium iodide staining based flow cytometry (reference value: 19%); type: functional
[8] = target: T1, Epidermal growth factor receptor; conditions: A-431, 0.001 to 10 uM
BT-474 [9] = assay: Induction of apoptosis in human BT474 cells at 10 uM incubated for 12 hrs by propidium iodide staining based flow cytometry (reference value: 1%); type: functional
[10] = target: T2, Receptor tyrosine-protein kinase erbB-2; conditions: BT-474, 0.001 to 1 uM; remark: listed apart in the source
MRC5 = assay: cells; conditions: Homo sapiens, MRC5, 72 h
BT-474 [11] = assay: Induction of cell cycle arrest in human BT474 cells assessed as accumulation at G2/M phase at 0.01 uM incubated for 12 hrs by propidium iodide staining based flow cytometry (reference value: 14%); type: functional
[12] = Mean residence time in Beagle dog at 240 mg/kg, po administered as single dose measured after 0.25 to 24 hrs post dose by LC/MS/MS method; type: ADME, organism-based, Canis lupus familiaris; set-up: dose 240 mg/kg, route oral; conditions: in vivo
Summary of the method: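 Single oral gavage of 240 mg/kg to beagle dogs (n = 6). Blood sampled at 0.25–24 h, kept on ice, centrifuged within 1 h (1000 × g, 4 °C, 15 min), plasma stored at −20 °C. Drug quantified by validated LC/MS/MS. AUC0–24 from non-compartmental analysis; Cmax and MRT taken directly from concentration–time data.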

[13] = Tmax in Beagle dog at 240 mg/kg, po administered as single dose measured after 0.25 to 24 hrs post dose by LC/MS/MS method; type: ADME, organism-based, Canis lupus familiaris; set-up: dose 240 mg/kg, route oral; conditions: in vivo
Summary of the method: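 Beagle dogs (n = 6), single oral gavage dose of 240 mg/kg. Plasma levels measured by validated LC/MS/MS. Tmax read directly from the concentration-time data.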

[14] = Tmax in Beagle dog at 240 mg/kg, po dosed for 14 days by LC/MS/MS method; type: ADME, organism-based, Canis lupus familiaris; set-up: dose 240 mg/kg, route oral; conditions: in vivo
Summary of the method: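 Beagle dogs (n = 6) given 240 mg/kg daily by oral gavage for 14 consecutive days. On days 1 and 14, blood taken predose and at 0.25–24 h post-dose. Plasma held at -20 °C, then quantified by validated LC/MS/MS. Tmax taken directly from the plasma concentration-time data.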

BT-474 [15] = assay: Induction of apoptosis in human BT474 cells at 0.001 uM incubated for 12 hrs by propidium iodide staining based flow cytometry (reference value: 1%); type: functional
[16] = target: Mast/stem cell growth factor receptor Kit (Homo sapiens, UniProt P10721); assay: Inhibition of c-KIT (unknown origin) by ELISA method
Mast/stem cell growth factor receptor Kit, sequence (P10721 whole entry): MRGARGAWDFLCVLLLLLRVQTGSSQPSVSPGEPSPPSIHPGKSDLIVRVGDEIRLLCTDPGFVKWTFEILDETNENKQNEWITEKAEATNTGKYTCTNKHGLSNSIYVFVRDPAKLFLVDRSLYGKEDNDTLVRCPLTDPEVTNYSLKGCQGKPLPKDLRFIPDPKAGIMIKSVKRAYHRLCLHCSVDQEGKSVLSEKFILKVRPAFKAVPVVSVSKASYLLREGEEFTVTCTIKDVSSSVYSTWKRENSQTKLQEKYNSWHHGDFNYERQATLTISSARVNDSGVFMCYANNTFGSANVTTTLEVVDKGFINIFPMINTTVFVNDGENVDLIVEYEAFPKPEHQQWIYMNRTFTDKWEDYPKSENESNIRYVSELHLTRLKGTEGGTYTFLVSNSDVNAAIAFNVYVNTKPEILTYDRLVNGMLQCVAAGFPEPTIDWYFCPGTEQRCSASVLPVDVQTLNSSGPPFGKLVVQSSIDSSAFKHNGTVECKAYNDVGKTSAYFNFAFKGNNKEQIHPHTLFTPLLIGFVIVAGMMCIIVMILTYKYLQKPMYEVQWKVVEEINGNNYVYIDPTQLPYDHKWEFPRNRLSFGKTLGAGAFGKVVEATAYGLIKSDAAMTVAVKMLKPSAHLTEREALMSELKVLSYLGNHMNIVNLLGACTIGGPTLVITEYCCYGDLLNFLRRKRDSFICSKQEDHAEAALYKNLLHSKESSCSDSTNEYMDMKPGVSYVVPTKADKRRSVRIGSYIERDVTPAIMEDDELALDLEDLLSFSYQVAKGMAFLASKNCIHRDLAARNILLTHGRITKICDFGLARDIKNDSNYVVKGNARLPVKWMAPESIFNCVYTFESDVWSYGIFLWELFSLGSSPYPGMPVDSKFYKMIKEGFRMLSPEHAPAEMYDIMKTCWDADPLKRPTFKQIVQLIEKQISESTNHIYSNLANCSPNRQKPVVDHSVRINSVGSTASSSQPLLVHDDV
Summary of the method: (§1)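 Phosphotyrosine ELISA with purified kinase (20 ng) and 5 µM ATP in buffer (50 mM HEPES pH 7.4, 20 mM MgCl2, 0.1 mM MnCl2, 0.2 mM Na3VO4, 1 mM DTT), 1 h at 37 °C, DMSO ≤1%. Detection by PY99 antibody, then HRP anti-mouse IgG with o-phenylenediamine, A490. IC50 by Logit from at least three independent tests.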

[17] = target: T2, Receptor tyrosine-protein kinase erbB-2; assay: Inhibition of HER2 (unknown origin) assessed as reduction in autophosphorylation by ELISA method; summary of the method: as §1
cells = conditions: Homo sapiens, Calu-3, 72 h
MDA-MB-453 = assay: cells; conditions: Homo sapiens, MDA-MB-453, 72 h
BT-474 [18] = assay: Induction of cell cycle arrest in human BT474 cells assessed as accumulation at G1 phase at 10 uM incubated for 12 hrs by propidium iodide staining based flow cytometry (reference value: 67%); type: functional
BT-474 [19] = assay: Induction of cell cycle arrest in human BT474 cells assessed as accumulation at G2/M phase at 0.001 uM incubated for 12 hrs by propidium iodide staining based flow cytometry (reference value: 14%); type: functional

- IC50 [1]: 4.1 nM
- inhibition [2]: Dose-dependent effect
- Cmax [3]: 2900 ng/mL
- inhibition [5]: inactive
- IC50 (MDA-MB-231): 95300 nM
- IC50 (NCI-H460): > 100000 nM
- inhibition [8]: Dose-dependent effect
- inhibition [10]: Dose-dependent effect
- MRT [12]: 6.1 h
- Tmax [13]: 4 h
- Tmax [14]: 4.5 h
- IC50 [16]: > 200000 nM
- IC50 [17]: 0.5 nM
- IC50 (cells): 230 nM
- IC50 (MDA-MB-453): 260 nM
Structure (SMILES): CN(C)[C@H](CS(C)(=O)=O)c1ccc(-c2ccc3ncnc(Nc4ccc(OCc5cccc(F)c5)c(Cl)c4)c3c2)o1
- IC50 (MCF7): 5670 nM
- inhibition in vivo at 200 mg/kg [4]: 83%
- Activity (BT-474 [6]): 6%
- Activity (Mus musculus): Non-toxic
- Activity (BT-474 [7]): 9%
- Activity (BT-474 [9]): 11%
- IC50 (MRC5): > 100000 nM
- Activity (BT-474 [11]): 14%
- Activity (BT-474 [15]): 1%
- Activity (BT-474 [18]): 80%
- Activity (BT-474 [19]): 14%
